Laboratory results published in PubChem BioAssay.
Values without a mark were called inactive. Results filed as inconclusive are left out. Calls of active or inactive are those of the source.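 How the source made its calls, unless noted: active means inhibition over a set limit, the all-compound mean plus 3 SD, in both replicate runs; inconclusive means over that limit in just one replicate run; inactive means at or under that limit in both runs.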

Assays:
[1] = S. cerevisiae growth inhibition in permissive medium (OD615), pilot counter-assay for S. cerevisiae lifespan shortening project, permissive growth control (AID 705;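 active means growth inhibition above 25% in both replicates, a cutoff set 3 SD above the mean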); details: OD615, 24 h, at 10 µM, hits give high values
Procedure, shortened: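 assay system = Saccharomyces cerevisiae strain carrying genetically modified DeaD replicative-lifespan system | medium = SC raffinose/galactose permissive medium | dosing = 10 µM single dose, 0.25% DMSO | schedule = 24 h compound exposure at 30 °C after 4 h pre-growth | measured by = OD at 615 nm | read-out basis = growth inhibition from lowered OD615 after 24 h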

[2] = S. cerevisiae growth inhibition in restrictive medium, OD615, pilot screen, restrictive growth control, yeast lifespan reduction project (AID 706;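 active means growth inhibition above a set limit, 3 SD over mean compound inhibition, in both replicates, cut at about 43% in these data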;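 further: modified DeaD lifespan yeast strain shifted to restrictive glucose medium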); details: OD615, 48 h, at 10 µM, hits give high values
Procedure, shortened: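 Buffer or medium: CSMM-D glucose medium. Material: genetically modified Saccharomyces cerevisiae, DeaD replicative lifespan assay strain. Times: 48 h compound exposure at 30 °C. Measured by: optical density at 615 nm.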

[3] = doxorubicin toxicity protection in MRP-1 cells – H69AR cells, CellTiter-Glo, duplicate, MRP-1 activator project, pilot screen (AID 807;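 active means viability increase at or above a cutoff of the median across tested compounds plus 3 SD, cut at about 8.5% in these data, passing the limit was not always enough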;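 further: compound pretreatment 18-22 h then 72 h combined with doxorubicin; 0% = doxorubicin alone and 100% = vehicle without doxorubicin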); details: H69AR viability with doxorubicin, CellTiter-Glo luminescence; at 10 µM; hits give high values
[4] = viability of HCT116 without oncogenic beta-catenin – human colon tumor cells, pilot screen (AID 823;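 active means cell viability at or below a set limit in both duplicate runs, the limit being the all-compound median minus 4 SD, cut at about 23% in these data, passing the limit was not always enough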;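 further: 0% = wells killed by 20 µM Hyamine and 100% = untreated DMSO cell wells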); details: HCT116 beta-catenin knockout viability, CellTiter-Glo, 60 h; at 10 µM; hits give low values
[5] = viability of PTEN-null HCT116 cells – cell-based, HCT116 clonal line, CellTiter-Glo, pilot screen (AID 824;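 active means viability at or below 27.92% in each of two runs, the all-compound median minus 4 SD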;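 further: 0% = 20 µM Hyamine control and 100% = vehicle cell control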); details: HCT116 PTEN-deleted viability, 60 h, at 10 µM, hits give low values
[6] = RAM pathway blockade in budding yeast – dse1pr::URA3 reporter, 5-FOA selection, pilot screen (AID 869);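 further: 0% = DMSO wells with no growth and 100% = 10 µM 1-NA-PP1 with full growth; RAM network block rescues cells from 5-FOA so hits raise OD615 growth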; details: S. cerevisiae dse1pr::URA3 5-FOA growth, OD615, 2 d; at 10 µM; hits give high values; strain carries analog-sensitive mutant Cbk1 kinase
[7] = RAM signaling pathway blockade in yeast – S. cerevisiae, Pdr1DBD-CYC8 efflux-inhibited sensitized strain, primary screen (AID 1298;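 active means RAM network inhibition above 8.4% in each of two replicates, 3 SD over the compound average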;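 further: 0% = DMSO untreated cells without growth and 100% = 10 µM 1-NA-PP1 full growth; higher means more yeast growth rescued from 5-FOA killing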); details: S. cerevisiae cbk1-as DSE1-URA3 strain, 5-FOA growth OD615, 2 d; at 50 µM; hits give high values

SMILES | growth inhibition [1] [%] | growth inhibition [2] [%] | viability increase [3] [%] | viability [4] | viability [5] | inhibition [6] [%] | RAM network inhibition [7] [%]
CCOC(=O)c1c(N=CN(C)C)c(C#N)n2c1CCC2 | -15.1 | -6.7 | -1.41 | 101% | 93.2% | 1.11 | 5.49
CCSc1nnc(-c2ccc(Cl)cc2Cl)o1 | -10.3 | -5.92 | -5.13 | 83.5% | 85.4% | 1.65 | 2.2
CC(=O)CCC(=O)NCCc1ccccc1F | -5.29 | 9.55 | 0.02 | 94.8% | 97.2% | 0.02 | 0.25
CCCCCn1c(=O)[nH]c2cc(C(=O)NCCCN3CCC(C)CC3)ccc2c1=O | -6.26 | 3.06 | -6.38 | 56.6% | 61.9% | 0.015 | 3.34
Cn1c(=O)oc2cc(S(=O)(=O)NC3CCCc4ccccc43)ccc21 (stereo not drawn) | -25.4 | -11.4 | -1.98 | 92.4% | 90.7% | 3.1 | 6.28
CCCn1cnc2cc(NCc3ccccn3)ccc21 | -5.07 | 8.03 | -2.58 | 98.5% | 100% | 2.06 | -2.3
O=C(O)CCc1ccc(-c2cccs2)n1NC(=O)c1ccc(Cl)cc1 | -6.03 | -14.6 | -3.75 | 98% | 93.9% | 0.29 | -0.58
Cc1ccc(C2/C(=C(/O)c3ccccc3)C(=O)C(=O)N2CCN2CCOCC2)o1 (stereo not drawn) | 8.83 | 8.54 | -1.8 | 104% | 96.7% | 0.095 | -0.05
N#CCCCSc1nnc(-c2ccc(Cl)cc2)n1-c1ccccc1 | -4.58 | 9.62 | -3.58 | 83% | 93% | 1.34 | 4.2
CCC1Oc2ccc(C)cc2N(CC(=O)N2CCN(c3ccc(F)cc3)CC2)C1=O (stereo not drawn) | 5.46 | 11.1 | -3.35 | 90% | 83.5% | -0.495 | -0.06
COc1cccc(C2N(c3ccc(Cl)cc3)C(=O)C3CCCN32)c1 (stereo not drawn) | -5.56 | 1.89 | 0.15 | 97.5% | 94.5% | 1.04 | 0
CCOc1cccc(C2c3c(oc4cc(C)c(C)cc4c3=O)C(=O)N2CCCN(C)C)c1 (stereo not drawn) | 1.31 | -0.895 | -3.58 | 92.9% | 85.9% | 1.8 | 2.55
O=C(NCCC1=CCCCC1)c1ccc2c(=O)n3c(nc2c1)CCCCC3 | -10.1 | -2.77 | -1.07 | 89.6% | 97.8% | -0.66 | 0.26
O=C(CCc1nc2ccccc2[nH]1)N1CCN(C(=O)c2ccco2)CC1 | -9.21 | -5.44 | -0.98 | 101% | 96.7% | 0.87 | 1.88
CNC(=O)CN1C(=O)CSc2nc(C)cc(C)c21 | -8.87 | -6.29 | 0.88 | 99.9% | 97.8% | 1.83 | 1.73
O=C(COc1ccc(F)cc1)Nc1nccs1 | -3.23 | 4.43 | 2.32 | 103% | 90.2% | 3.26 | 5.34
CCOC(=O)Cn1c(=O)oc2cc(S(=O)(=O)N(C)Cc3ccco3)ccc21 | -13.2 | -14 | -4.08 | 99.9% | 94.1% | 3.37 | 4.56
COc1ccc(N2C(=O)CCC(C(=O)NCc3ccccn3)C2c2ccc(OC)c(OC)c2)cc1 (stereo not drawn) | -3.9 | 6.09 | -1.53 | 98.3% | 100% | 1.01 | -0.31
O=S(=O)(NCC(c1cccnc1)N1CCN(Cc2ccccc2)CC1)c1ccccc1 (stereo not drawn) | -10 | -15.8 | -2.02 | 101% | 92.8% | 1.57 | 0.96
CN(CC(=O)N1CCCCCC1)S(=O)(=O)c1cccc2cccnc12 | -6.24 | -27 | -4.51 | 101% | 82% | 2.14 | -1.18
CCOC(=O)c1c(C)[nH]c(C(=O)OC)c1CCC(=O)OC | -9.89 | -23.6 | -2.86 | 90.8% | 91.9% | 2.56 | 2.65
COc1cc2[nH]c(=O)n(CCCCCC(=O)NCCCN3CCC(C)CC3)c(=O)c2cc1OC | -13.8 | -6.3 | -0.8 | 93.8% | 101% | 1.68 | 2.66
Cc1cc(C)c2c(=O)[nH]n(C3CCOC(C)(C)C3)c2n1 (stereo not drawn) | -4.97 | -0.145 | -0.16 | 107% | 99.8% | -0.37 | 1.49
CC(=O)c1cccc(NC(=O)N2CCCC2C(=O)NCc2ccccc2)c1 (stereo not drawn) | -6.55 | -11.5 | -1.13 | 104% | 100% | 0.87 | 1.46
CCN1CCN(C(C(=O)NC2CCCC2)c2ccc(Cl)cc2)CC1 (stereo not drawn) | -14.8 | 0.47 | -4.44 | 93.9% | 93.1% | 1.02 | 3.71

SMILES | growth inhibition [1] [%] | growth inhibition [2] [%] | viability increase [3] [%] | viability [4] | viability [5] | inhibition [6] [%] | RAM network inhibition [7] [%]
CC(C)(C)C1CCc2c(sc(NC(=O)c3cc(C4CC4)on3)c2C#N)C1 (stereo not drawn) | -2.48 | -5.6 | -1.27 | 96.8% | 90.5% | 3.56 | 2.83
CC1=C(NCCc2ccccc2)CCC1=O | 1.6 | -14.4 | -2.97 | 92% | 86.2% | 1.74 | 2.7
O=C(C1CCN(S(=O)(=O)c2cccc3cccnc23)CC1)N1CC=C(c2ccccc2)CC1 | 6.34 | 9.98 | -2.61 | 79.9% | 83% | 1.93 | 2.07
Nc1nonc1-n1nncc1-c1ccccc1 | -8.35 | -13.6 | -1.04 | 92.4% | 96.7% | 1.67 | 1.25
CCn1c(C)nc2cc(S(=O)(=O)N3CCCC3)ccc21 | -1.56 | 11.8 | -1.11 | 94.3% | 88.6% | 0.805 | 2.71
O=C(CSCCNS(=O)(=O)c1ccccc1)Nc1ccccc1 | -6.82 | -4.2 | -2.84 | 91% | 91.6% | 1.77 | 0.37
CCn1cc(C(=O)NCC(=O)OC)c2cc(OC)c(OC)cc2c1=O | -6.43 | -18.9 | 0.9 | 105% | 104% | 0.59 | 2.3
COCN(C#N)c1nc(OC)nc(OC)n1 | 0.79 | 7.01 | 2.98 | 103% | 104% | -0.1 | 2.34
Cn1nc(-c2ccc(Cl)cc2)c2cc(C(=O)N3CCOCC3)sc21 | -6.13 | 4.78 | -5.6 | 89.4% | 80.5% | 1.29 | 3.38
COc1ccc(NC(=O)NCCCN2CCc3ccccc3C2)cc1 | 3.62 | 0.72 | -2.53 | 97.3% | 98.2% | 1.15 | -1.19
CC(=O)Nc1ccc(NC(=O)c2ccco2)cc1 | -9.41 | -14.5 | -2.09 | 94.1% | 96.8% | -0.19 | 2.4
O=C1CCCC/C1=C\Nc1ccc(Cl)cn1 | -4.26 | 1.26 | 1.58 | 98.1% | 95% | 2.25 | -1.13
OCCN1CCN(Cc2cccc(Oc3ccc(Cl)cc3)c2)CC1 | -4.24 | -1.81 | -3.74 | 63.2% | 73.1% | 2.6 | -0.21
CCOC(=O)CNC(=O)c1cn(CC(C)C)c(=O)c2cc(OC)c(OC)cc12 | -5.46 | -6.08 | -1.77 | 105% | 101% | -0.375 | 4.17
Cc1nnc(SCCn2c(N3CCN(c4ccccc4)CC3)nc3c2c(=O)n(C)c(=O)n3C)s1 | -8.87 | -18.3 | -1.99 | 104% | 102% | 1.23 | 2.19
Cc1cc(C)n(-c2ncnc3sc4c(c23)CC(C)CC4)n1 (stereo not drawn) | -1.99 | 6.4 | -0.82 | 89.7% | 90.7% | 1.6 | 0.87
O=C(CN1C(=O)COc2ccccc21)Nc1ccc(F)cc1 | -5.98 | 6.11 | -5.59 | 106% | 91.6% | 1.26 | 0.3
Cc1cccc(C)c1N1C(=O)c2ccccc2C1=O | -6.34 | -3.44 | -1.87 | 105% | 92.7% | 0.535 | 2.47
CCCCOCCCNC(=O)Cc1cccs1 | -16.7 | -10.3 | -2.03 | 91.8% | 90% | 0.465 | 5.12
Cc1cc(C)cc(N(CC(=O)N2CCc3ccccc32)S(=O)(=O)c2c(C)noc2C)c1 | -11.2 | -5.73 | -4.52 | 90.4% | 89.9% | 2.83 | 0.55
CCOC(=O)N1CCC(NC(=O)C2CCCN(Cc3nc(-c4cccc(Cl)c4)oc3C)C2)CC1 (stereo not drawn) | -13.4 | -23.4 | -5.39 | 40.4% | 49.5% | 0.715 | 3.95
Nc1c(C(=O)NCc2ccccc2)nnn1Cc1ccc(F)cc1 | -1.67 | -11.5 | -0.8 | 98.6% | 92.1% | 1.8 | 3.21
Cc1cc(C)n(-c2nc(NC(C)(C)C)nc(NC(C)(C)C)n2)n1 | -11.5 | 11.4 | -2.08 | 8.58% (active) | 11.2% (active) | 2.85 | 5.62
Cc1ccc(-n2c(SCC(=O)Nc3cc(C)on3)nc3c(c2=O)SC(C)C3)cc1 (stereo not drawn) | -1.77 | -14.4 | -2.56 | 87.5% | 88.4% | 0.5 | 2.13
